Rows were chosen to be rich in hits. Some 2.2% of all compounds tested hit in one or more screens of this group.
PERK inhibitor = blocks human PERK kinase; Q9NZJ5; CHO PERK-DD fusion, SEAP luminescence translation reporter; inhibition, % at 5.6 µM; actives 0.17% (n = 220,000);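 active = inhibition above the mean inhibition of all tested compounds plus 3 SD, set separately per screening campaign, cut at about 2.9% in these data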;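 also: PERK kinase domain activated by AP20187 dimerizer at 100 nM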
Hck-Nef inh = inhibitors of human Hck kinase activated by Nef | actives 0.68% (n = 220,000) | inhibition, % at 20 µM | AID 463187 | P08631 | Recombinant Hck-YEEI plus Nef, Z-Lyte FRET kinase assay;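 active = Hck-Nef kinase inhibition above about 50%, limit read from the data; inactive = inhibition below that limit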
Runt-SMMHC FRET = blocks binding of human RUNX1 Runt domain to CBFb-SMMHC. Cerulean-Runt/Venus-CBFb-SMMHC FRET ratio 530/480, 1 h. actives 0.74% (n = 220,000). inhibition, % at 20 µM. Q01196+Q13951;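 active = mean inhibition across duplicate retests at 20 µM reaching about 50%, limit read from the data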;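 also: inhibitors lower the FRET ratio by blocking Runt binding to CBFb-SMMHC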
RanGTP-Impb inh = inhibitors of RanGTP-importin-beta interaction, primary screen, biochemical, FRET, CFP-Ran, YFP-importin-beta, homogeneous; cell-free CFP-Ran/YFP-importin-beta FRET ratio; inhibition, % (no concentration beside the values); actives 1.1% (n = 300,000);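 active = more than half of the replicate wells show a fall in the fluorescence ratio signal beyond about 16%, limit read from the data, passing the limit was not always enough; inconclusive = exactly half of the replicate wells pass the set limit; inactive = fewer than half of replicates pass the limit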
eIF4E-4G inh = blocks eIF4E binding to eIF4G | TR-FRET eIF4E-eIF4GI(517-606) binding, 2 h | inhibition, % at 21.7 µM | P63073+Q04637 | AID 782 | actives 0.37% (n = 220,000);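 active = inhibition above about 30%, limit read from the data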
Runt-CBFb FRET = Runt domain-CBFb interaction inhibition | Cerulean-Runt/Venus-CBFb FRET ratio 530/480, 1 h | inhibition, % at 20 µM | actives 0.46% (n = 220,000) | AID 1496;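 active = inhibition over about 50% at 20 µM in the single-dose screen, limit read from the data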
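Measured by: fluorescence energy transfer, 422 nm excitation, 530/480 nm emission; Assay system: Cerulean-Runt domain; Medium: Tris pH 7.5 buffer with BSA; Measure: loss of energy transfer signal; Controls: 5 µM unlabeled CBFb as full-inhibition high control; Incubation: protein complex preformed 1 h, compound exposure 1 h, room temperature, dark.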
Large screens that a line does not name were inactive; [ ] = remark or other dose.

Cc1ccc(S(=O)(=O)N2CCN(C(C)C(=O)Nc3ccccc3-c3ccccc3)CC2)cc1 (stereo not drawn)	eIF4E-4G inh 32[fluorescence artefact?]
Cc1ccc(C(=O)O)cc1-c1ccc(/C=C2\SC(=O)N(CC(=O)Nc3ccccc3)C2=O)o1	RanGTP-Impb inh 24
Cc1cc(C)c2nc(N3CCCN(C(=O)c4cnccn4)CC3)c(C#N)cc2c1	RanGTP-Impb inh 39
Cc1cc(/C=C2\SC(=S)NC2=O)c(C)n1-c1cccc(O)c1	Hck-Nef inh 65, RanGTP-Impb inh 20
CN1CC=C2C(C#N)=C(N)C(C#N)(C#N)[C@H](c3cccc(Cl)c3)C2C1 (stereo partly drawn)	Runt-SMMHC FRET 58.0, RanGTP-Impb inh 45.0
CCOC(=O)C1=C(CSc2nc3c(cc2C#N)CN(C)CC3)OC(N)=C(C#N)C1c1ccncc1 (stereo not drawn)	Runt-SMMHC FRET 74, RanGTP-Impb inh 21
C=CC[C@@H]1C=C(C)C[C@H](C)C[C@H](OC)[C@H]2O[C@@](O)(C(=O)C(=O)N3CCCC[C@H]3C(=O)O[C@H](/C(C)=C/[C@@H]3CC[C@@H](O)[C@H](OC)C3)[C@H](C)[C@@H](O)CC1=O)[C@H](C)C[C@@H]2OC	none (no result: PERK inhibitor, Hck-Nef inh, Runt-SMMHC FRET, eIF4E-4G inh, Runt-CBFb FRET)
CCOC(=O)C1CCN(C(=O)c2cc(COc3ccc(OC)c4ccccc34)on2)CC1	none (no result: PERK inhibitor, Hck-Nef inh, Runt-SMMHC FRET, eIF4E-4G inh, Runt-CBFb FRET)
COc1cc(-c2onc3ccc(Br)cc23)cc(OC)c1OC	Runt-SMMHC FRET 111, Runt-CBFb FRET 67
COC(=O)c1c(N)n(-c2ccc(NC(C)=O)cc2)c2nc3ccccc3nc12	Runt-SMMHC FRET 74
CC(C)Cn1c(-c2cccs2)nc2nc3ccccc3nc21	Runt-SMMHC FRET 104
Nc1c(-c2ccccc2)c(CN2CCOCC2)nn1-c1ccc(C(=O)O)cc1	RanGTP-Impb inh 32
Nc1c(C(=O)NCc2ccco2)c2nc3ccccc3nc2n1CCc1ccc(F)cc1	RanGTP-Impb inh 58
COc1ccc(C(=O)N/N=C/c2cn[nH]c2-c2ccc(OC)cc2OC)cc1	none
CNC(=O)c1c(NC(=O)c2ccc(S(=O)(=O)N3CCCc4ccccc43)cc2)sc2c1CCN(C)C2	RanGTP-Impb inh 28.2
COc1ccc(C2(CNC(=O)Cc3ccccc3)CCCC2)cc1OC	none (no result: Runt-CBFb FRET)
N#CC1=C(N)Oc2cc(O)c(C=Nc3ccccc3)cc2C1c1ccccc1 (stereo not drawn)	RanGTP-Impb inh inconclusive
Cc1ncc([N+](=O)[O-])n1CCOC(=O)NC(NCc1ccccc1Cl)C(Cl)(Cl)Cl (stereo not drawn)	none
CC(C)Cc1nnc(NC(=O)CCC(=O)N2CCN(c3ccccc3F)CC2)s1	RanGTP-Impb inh 154 (no result: PERK inhibitor, Hck-Nef inh, Runt-SMMHC FRET, eIF4E-4G inh, Runt-CBFb FRET)
CC(OC(=O)c1cc2c(ccc3ccccc32)oc1=O)c1nc2ccccc2s1 (stereo not drawn)	Runt-SMMHC FRET 93, RanGTP-Impb inh 49
O=C(CCc1c[nH]c2ccccc12)OCc1cccc(C(F)(F)F)c1	none (no result: PERK inhibitor, Hck-Nef inh, Runt-SMMHC FRET, eIF4E-4G inh, Runt-CBFb FRET)
CC(=Nc1ccccc1)C1=C(O)COC1=O	none
Cc1nc2cc(-c3ccc(Cl)cc3)nn2c(C)c1CCC(=O)NC(C)c1ccc2c(c1)OCCO2 (stereo not drawn)	none
CON(C)S(=O)(=O)c1cccc(C(=O)NC2CCSc3ccccc32)c1 (stereo not drawn)	none (no result: PERK inhibitor, Hck-Nef inh, Runt-SMMHC FRET, eIF4E-4G inh, Runt-CBFb FRET)
O=C(Nc1nc2c(s1)CN(Cc1ccccc1)CC2)C1CCC1	Runt-SMMHC FRET 130
C/C=C\C=C/C(=O)Nc1cccc(C2=NOC3(C2)C[C@@H](C(N)=O)N(C(=O)/C=C/CC)C3)c1 (stereo partly drawn)	RanGTP-Impb inh inconclusive, eIF4E-4G inh 75 (no result: PERK inhibitor)
COc1ccccc1-[n+]1c(C)cc(/C=C2\Sc3ccccc3N2C)cc1C	Runt-SMMHC FRET 63
CCOc1cc(C(N)=O)cc(Br)c1OC	PERK inhibitor 4.9
Cc1ccccc1CSc1nncn1N	eIF4E-4G inh 46.3
COc1ccc(-c2onc3ccc(Br)cc23)cc1	none
COc1ccc(-c2nnc(SCC(=O)NC(C)c3ccccc3)o2)cc1OC (stereo not drawn)	none
CCOC(=O)N1CCc2c(sc(N)c2C#N)C1	none
CC(=O)c1cccc(-n2nnnc2SCC(=O)NNC(=O)C(C)C)c1	none (no result: RanGTP-Impb inh)
CN1CCc2c(sc(NC(=O)c3ccc(S(=O)(=O)N4CCc5ccccc54)cc3)c2C(N)=O)C1	none
CC(C)(C)OC(=O)CN1C(=O)S/C(=C\c2ccc(-c3cccc(C(=O)O)c3)o2)C1=O	RanGTP-Impb inh 35 (no result: PERK inhibitor, Hck-Nef inh, Runt-SMMHC FRET, eIF4E-4G inh, Runt-CBFb FRET)
COc1nccnc1NS(=O)(=O)c1ccc(NCc2cc(Br)ccc2O)cc1	none (no result: PERK inhibitor, Hck-Nef inh, Runt-SMMHC FRET, eIF4E-4G inh, Runt-CBFb FRET)
CC(=O)c1ccc(C(=O)Nc2sc3c(c2C(N)=O)CCN(Cc2ccccc2)C3)cc1	RanGTP-Impb inh 55 (no result: PERK inhibitor, Hck-Nef inh, Runt-SMMHC FRET, eIF4E-4G inh, Runt-CBFb FRET)

Screens: PubChem, several laboratories
